# Results of several laboratories.
# Each line is one published result; the experiments were not run side by side.
# Host: human
Structure (SMILES),system,conditions,endpoint,result
c1cnc2ccc(Nc3nc(NC4CC4)c4nc[nH]c4n3)cc2c1,plasma,"oral, 800 mg/m², patients",CL/F,76.6 L/h
CCNCCCNC/C=C\CNCCCNCC,plasma,"intravenous, 50 mg, patients, infusion",clearance,10500 mL/min
CCOc1ccc(Cc2cc([C@@H]3O[C@H](CO)[C@@H](O)[C@H](O)[C@H]3O)ccc2Cl)cc1,plasma,"oral, multiple doses, steady state",CL/F,21.1 L/h
Cn1cc(-c2cnc3cnn(S(=O)(=O)c4cnc5ccc(-c6cnn(C)c6)cn45)c3c2)cn1,plasma,"oral, 300 mg, single dose, fasted, healthy volunteers",CL/F,12.8 L/h
COc1cc(C(=O)NC2CCN(C)CC2)c(F)cc1Nc1ncc(C(F)(F)F)c(Oc2cccc3c2C(=O)N(C)C3)n1,plasma,"oral, 100 mg, multiple doses, once daily, patients",CL/F,10.4 L/h
CS(=O)(=O)CCC#N,plasma,"oral, 100 mg, single dose, fasted",CL/F,0.3 mL/min/kg
Cc1ccc(C(=O)N(CCCN)[C@@H](c2oc3cc(Cl)ccc3c(=O)c2Cc2ccccc2)C(C)C)cc1,plasma,"intravenous, 8 mg/m², single dose, patients, infusion",clearance,23.1 mL/min
OC[C@H]1O[C@@H](c2ccc(Cl)c(Cc3ccc(O[C@H]4CCOC4)cc3)c2)[C@H](O)[C@@H](O)[C@@H]1O,urine,"oral, 25 mg, single dose",renal clearance,21.1 mL/min
